Measured values gathered from unrelated publications.
Lines come from different studies, so protocols differ.
EIF2AK4: eIF-2-alpha kinase GCN2 (EIF2AK4, Homo sapiens, UniProt Q9P2K8)
EIF2AK4 S808G: eIF-2-alpha kinase GCN2 (EIF2AK4, Homo sapiens, UniProt Q9P2K8, S808G)
EIF2AK4 S808G C-terminal kinase domain: eIF-2-alpha kinase GCN2, C-terminal kinase domain (EIF2AK4, Homo sapiens, UniProt Q9P2K8, S808G)

| SMILES | target | test | test system | conditions | measurement | value |
| --- | --- | --- | --- | --- | --- | --- |
| CN1CC(Oc2cnc(C#N)cc2-c2ccn3nc(NC(=O)C4CC4)cc3c2)C1 | EIF2AK4 | enzyme activity, inhibitor | – | 1 µM | inhibition | 15% |
| Cc1ccc(C(=O)Nc2ccc(CN3CCN(C)CC3)c(C(F)(F)F)c2)cc1C#Cc1cnc2cccnn12 | EIF2AK4 S808G | enzyme activity, inhibitor | – | 23.5 nM | remaining activity | 85% |
| COc1cc(Cl)c(C(=O)N[C@@H](CN[C@H]2CC[C@@H](N)CC2)Cc2ccc(C#N)cc2)cc1-c1ccc(CN[C@H](C)c2ccc(C)cc2)o1 | EIF2AK4 | enzyme activity, inhibitor | – | 1 µM | remaining activity | 102% |
| Cc1cc(NC(=O)c2cccc3cc(-c4cccc5[nH]nc(N)c45)ccc23)ccc1F | EIF2AK4 | enzyme activity, inhibitor | – | 0.1 µM | activity vs control | 92% |
| Cc1cnc(NC2CCOCC2)nc1-n1cnc(C(=O)NC(CN)c2cc(F)cc(Cl)c2)c1 (stereo not shown) | EIF2AK4 | enzyme activity, inhibitor, radiometric | – | 1 µM | remaining activity | 82% |
| Nc1ncnc2occ(-c3ccc(NC(=O)Nc4cc(C(F)(F)F)ccc4F)cc3)c12 | EIF2AK4 S808G C-terminal kinase domain | cell-free assay, inhibitor | – | 20 µM | remaining signal | 3.6% |
| COc1ccc2cc(OCC3(C(=O)O)CN(C(=O)c4ccc(F)cc4)C3)ccc2c1 | EIF2AK4 S808G C-terminal kinase domain | cell-free assay, competition with immobilised ligand | – | 1 µM | remaining binding | 100% |
| CNc1cc(Oc2cc(C(=O)Nc3cc(N4CCN(C)CC4)cc(C(F)(F)F)c3)ccc2C)ncn1 | EIF2AK4 | target engagement in cells, inhibitor, chemoproteomics | Huh-7 | 1 µM | inhibition | 37% |
| Cc1ccc(NC(=O)c2ccc(C)c(C(F)(F)F)c2)cc1C#Cc1nn(C2CCC(O)CC2)c2ncnc(N)c12 (stereo not shown) | EIF2AK4 | cell-free assay | – | 10 µM | remaining signal | 50% |
| CC(=O)Nc1c(C(C)=O)c(=O)n(C)c2nc(-c3ccc(Cl)cc3Cl)c(-c3ccc(Cl)cc3)cc12 | EIF2AK4 S808G | binding, competition with immobilised ligand | – | 1 µM | remaining binding | 48% |
